# Measurements published in ChEMBL document CHEMBL4689842, “EUbOPEN Chemogenomics Library wave 1” (2021).
# Test system: Fibroblast
# Assay: Multiplex assay against human fibroblast
# Format: toxicity, cell-based
# Outline: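 On a CQ1 microscope at 37°C and 5% CO2, live cells were imaged after compound addition. They had been stained at seeding with Hoechst33342, BioTracker Green Microtubule Cytoskeleton Dye, MitoTracker Red and Annexin V Alexa Fluor 680. CellPathfinder machine-learning gating assigned cells to Hoechst high-intensity objects or normal cells, normal cells to healthy, pyknosed or fragmented nuclei, and pyknosed cells to mitotic or apoptotic. Tubulin, mitochondrial-mass and membrane-permeability phenotypes are per cents of healthy-nucleus cells.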
# [1] = 12 h, 1 µM, compound concentration 1 uM, replicate 1
# [2] = 12 h, 1 µM, compound concentration 1 uM, replicate 2
# [3] = 12 h, 10 µM, compound concentration 10 uM, replicate 1
# [4] = 12 h, 10 µM, compound concentration 10 uM, replicate 2
# [5] = 24 h, 1 µM, compound concentration 1 uM, replicate 1
# [6] = 24 h, 1 µM, compound concentration 1 uM, replicate 2
# [7] = 24 h, 10 µM, compound concentration 10 uM, replicate 1
# [8] = 24 h, 10 µM, compound concentration 10 uM, replicate 2
# [9] = 48 h, 1 µM, compound concentration 1 uM, replicate 1
# [10] = 48 h, 1 µM, compound concentration 1 uM, replicate 2
# [11] = 48 h, 10 µM, compound concentration 10 uM, replicate 1
# [12] = 48 h, 10 µM, compound concentration 10 uM, replicate 2
structure (smiles),measurement,setting,value
CCOc1cc2ncc(C#N)c(Nc3ccc(OCc4cccc(F)c4)c(Cl)c3)c2cc1NC(=O)/C=C/CN(C)C [HKI-357],Population Apoptotic (%),[1],72%
same,Population Fragmented Nuclei (%),[1],21%
same,Population Healthy Nuclei (%),[1],60%
same,Population Hoechst High Intensity Objects (%),[1],14%
same,Population Membrane Permeable-Phenotype (%),[1],7%
same,Population Mitochondria Different-Phenotype (%),[1],7%
same,Population Mitotic Cells (%),[1],27%
same,Population Normal (%),[1],85%
same,Population Pyknosed Nuclei (%),[1],18%
same,Population Tubulin-Different-Phenotype (%),[1],11%
same,Total Cell Count,[1],223
same,Population Apoptotic (%),[2],33%
same,Population Fragmented Nuclei (%),[2],60%
same,Population Healthy Nuclei (%),[2],31%
same,Population Hoechst High Intensity Objects (%),[2],34%
same,Population Membrane Permeable-Phenotype (%),[2],4%
same,Population Mitochondria Different-Phenotype (%),[2],9%
same,Population Mitotic Cells (%),[2],66%
same,Population Normal (%),[2],65%
same,Population Pyknosed Nuclei (%),[2],8%
same,Population Tubulin-Different-Phenotype (%),[2],13%
same,Total Cell Count,[2],107
same,Population Apoptotic (%),[3],76%
same,Population Fragmented Nuclei (%),[3],42%
same,Population Healthy Nuclei (%),[3],37%
same,Population Hoechst High Intensity Objects (%),[3],13%
same,Population Membrane Permeable-Phenotype (%),[3],15%
same,Population Mitochondria Different-Phenotype (%),[3],12%
same,Population Mitotic Cells (%),[3],23%
same,Population Normal (%),[3],86%
same,Population Pyknosed Nuclei (%),[3],20%
same,Population Tubulin-Different-Phenotype (%),[3],46%
same,Total Cell Count,[3],368
same,Population Apoptotic (%),[4],37%
same,Population Fragmented Nuclei (%),[4],61%
same,Population Healthy Nuclei (%),[4],20%
same,Population Hoechst High Intensity Objects (%),[4],46%
same,Population Mitochondria Different-Phenotype (%),[4],26%
same,Population Mitotic Cells (%),[4],62%
same,Population Normal (%),[4],53%
same,Population Pyknosed Nuclei (%),[4],17%
same,Population Tubulin-Different-Phenotype (%),[4],78%
same,Total Cell Count,[4],170
same,Population Apoptotic (%),[5],57%
same,Population Fragmented Nuclei (%),[5],23%
same,Population Healthy Nuclei (%),[5],57%
same,Population Hoechst High Intensity Objects (%),[5],15%
same,Population Membrane Permeable-Phenotype (%),[5],6%
same,Population Mitochondria Different-Phenotype (%),[5],3%
same,Population Mitotic Cells (%),[5],42%
same,Population Normal (%),[5],84%
same,Population Pyknosed Nuclei (%),[5],18%
same,Population Tubulin-Different-Phenotype (%),[5],5%
same,Total Cell Count,[5],238
same,Population Apoptotic (%),[6],60%
same,Population Fragmented Nuclei (%),[6],59%
same,Population Healthy Nuclei (%),[6],33%
same,Population Hoechst High Intensity Objects (%),[6],31%
same,Population Membrane Permeable-Phenotype (%),[6],13%
same,Population Mitochondria Different-Phenotype (%),[6],4%
same,Population Mitotic Cells (%),[6],40%
same,Population Normal (%),[6],68%
same,Population Pyknosed Nuclei (%),[6],7%
same,Population Tubulin-Different-Phenotype (%),[6],18%
same,Total Cell Count,[6],97
same,Population Apoptotic (%),[7],73%
same,Population Fragmented Nuclei (%),[7],44%
same,Population Healthy Nuclei (%),[7],42%
same,Population Hoechst High Intensity Objects (%),[7],19%
same,Population Membrane Permeable-Phenotype (%),[7],5%
same,Population Mitochondria Different-Phenotype (%),[7],7%
same,Population Mitotic Cells (%),[7],26%
same,Population Normal (%),[7],80%
same,Population Pyknosed Nuclei (%),[7],12%
same,Population Tubulin-Different-Phenotype (%),[7],39%
same,Total Cell Count,[7],409
same,Population Apoptotic (%),[8],63%
same,Population Fragmented Nuclei (%),[8],69%
same,Population Healthy Nuclei (%),[8],19%
same,Population Hoechst High Intensity Objects (%),[8],45%
same,Population Membrane Permeable-Phenotype (%),[8],4%
same,Population Mitochondria Different-Phenotype (%),[8],23%
same,Population Mitotic Cells (%),[8],36%
same,Population Normal (%),[8],54%
same,Population Pyknosed Nuclei (%),[8],10%
same,Population Tubulin-Different-Phenotype (%),[8],66%
same,Total Cell Count,[8],193
CCc1cc2c(cc1CC)CC(NC[C@H](O)c1ccc(O)c3[nH]c(=O)ccc13)C2 [INDACATEROL],Population Apoptotic (%),[1],57%
same,Population Fragmented Nuclei (%),[1],22%
same,Population Healthy Nuclei (%),[1],53%
same,Population Hoechst High Intensity Objects (%),[1],9%
same,Population Membrane Permeable-Phenotype (%),[1],21%
same,Population Mitochondria Different-Phenotype (%),[1],10%
same,Population Mitotic Cells (%),[1],42%
same,Population Normal (%),[1],90%
same,Population Pyknosed Nuclei (%),[1],23%
same,Population Tubulin-Different-Phenotype (%),[1],35%
same,Total Cell Count,[1],187
same,Population Apoptotic (%),[2],33%
same,Population Fragmented Nuclei (%),[2],3%
same,Population Healthy Nuclei (%),[2],92%
same,Population Hoechst High Intensity Objects (%),[2],7%
same,Population Membrane Permeable-Phenotype (%),[2],1%
same,Population Mitochondria Different-Phenotype (%),[2],11%
same,Population Mitotic Cells (%),[2],66%
same,Population Normal (%),[2],92%
same,Population Pyknosed Nuclei (%),[2],4%
same,Population Tubulin-Different-Phenotype (%),[2],14%
same,Total Cell Count,[2],71
same,Population Apoptotic (%),[3],71%
same,Population Fragmented Nuclei (%),[3],35%
same,Population Healthy Nuclei (%),[3],45%
same,Population Hoechst High Intensity Objects (%),[3],22%
same,Population Membrane Permeable-Phenotype (%),[3],1%
same,Population Mitochondria Different-Phenotype (%),[3],43%
same,Population Mitotic Cells (%),[3],28%
same,Population Normal (%),[3],77%
same,Population Pyknosed Nuclei (%),[3],19%
same,Population Tubulin-Different-Phenotype (%),[3],74%
same,Total Cell Count,[3],230
same,Population Apoptotic (%),[4],68%
same,Population Fragmented Nuclei (%),[4],15%
same,Population Healthy Nuclei (%),[4],64%
same,Population Hoechst High Intensity Objects (%),[4],6%
same,Population Membrane Permeable-Phenotype (%),[4],23%
same,Population Mitochondria Different-Phenotype (%),[4],98%
same,Population Mitotic Cells (%),[4],31%
same,Population Normal (%),[4],93%
same,Population Tubulin-Different-Phenotype (%),[4],88%
same,Total Cell Count,[4],71
same,Population Apoptotic (%),[5],69%
same,Population Fragmented Nuclei (%),[5],23%
same,Population Healthy Nuclei (%),[5],62%
same,Population Hoechst High Intensity Objects (%),[5],10%
same,Population Membrane Permeable-Phenotype (%),[5],18%
same,Population Mitochondria Different-Phenotype (%),[5],5%
same,Population Mitotic Cells (%),[5],30%
same,Population Normal (%),[5],89%
same,Population Pyknosed Nuclei (%),[5],13%
same,Population Tubulin-Different-Phenotype (%),[5],36%
same,Total Cell Count,[5],184
same,Population Apoptotic (%),[6],14%
same,Population Fragmented Nuclei (%),[6],4%
same,Population Healthy Nuclei (%),[6],86%
same,Population Hoechst High Intensity Objects (%),[6],3%
same,Population Membrane Permeable-Phenotype (%),[6],0%
same,Population Mitochondria Different-Phenotype (%),[6],10%
same,Population Mitotic Cells (%),[6],85%
same,Population Normal (%),[6],96%
same,Population Pyknosed Nuclei (%),[6],9%
same,Population Tubulin-Different-Phenotype (%),[6],12%
same,Total Cell Count,[6],73
same,Population Apoptotic (%),[7],71%
same,Population Fragmented Nuclei (%),[7],30%
same,Population Healthy Nuclei (%),[7],49%
same,Population Hoechst High Intensity Objects (%),[7],33%
same,Population Membrane Permeable-Phenotype (%),[7],5%
same,Population Mitochondria Different-Phenotype (%),[7],55%
same,Population Mitotic Cells (%),[7],28%
same,Population Normal (%),[7],66%
same,Population Pyknosed Nuclei (%),[7],19%
same,Population Tubulin-Different-Phenotype (%),[7],77%
same,Total Cell Count,[7],243
same,Population Apoptotic (%),[8],89%
same,Population Fragmented Nuclei (%),[8],11%
same,Population Healthy Nuclei (%),[8],67%
same,Population Hoechst High Intensity Objects (%),[8],6%
same,Population Membrane Permeable-Phenotype (%),[8],59%
same,Population Mitochondria Different-Phenotype (%),[8],100%
same,Population Mitotic Cells (%),[8],10%
same,Population Normal (%),[8],93%
same,Population Pyknosed Nuclei (%),[8],20%
same,Population Tubulin-Different-Phenotype (%),[8],86%
same,Total Cell Count,[8],78
same,Population Apoptotic (%),[9],30%
same,Population Fragmented Nuclei (%),[9],29%
same,Population Healthy Nuclei (%),[9],64%
same,Population Hoechst High Intensity Objects (%),[9],10%
same,Population Membrane Permeable-Phenotype (%),[9],20%
same,Population Mitochondria Different-Phenotype (%),[9],0%
same,Population Mitotic Cells (%),[9],69%
same,Population Normal (%),[9],89%
same,Population Pyknosed Nuclei (%),[9],6%
same,Population Tubulin-Different-Phenotype (%),[9],20%
same,Total Cell Count,[9],222
same,Population Apoptotic (%),[10],100%
same,Population Fragmented Nuclei (%),[10],37%
same,Population Healthy Nuclei (%),[10],60%
same,Population Hoechst High Intensity Objects (%),[10],15%
same,Population Membrane Permeable-Phenotype (%),[10],7%
same,Population Mitochondria Different-Phenotype (%),[10],4%
same,Population Mitotic Cells (%),[10],0%
same,Population Normal (%),[10],84%
same,Population Pyknosed Nuclei (%),[10],1%
same,Population Tubulin-Different-Phenotype (%),[10],35%
same,Total Cell Count,[10],82
same,Population Apoptotic (%),[11],70%
same,Population Fragmented Nuclei (%),[11],38%
same,Population Healthy Nuclei (%),[11],46%
same,Population Hoechst High Intensity Objects (%),[11],51%
same,Population Membrane Permeable-Phenotype (%),[11],1%
same,Population Mitochondria Different-Phenotype (%),[11],54%
same,Population Mitotic Cells (%),[11],29%
same,Population Normal (%),[11],48%
same,Population Pyknosed Nuclei (%),[11],14%
same,Population Tubulin-Different-Phenotype (%),[11],67%
same,Total Cell Count,[11],237
same,Population Apoptotic (%),[12],66%
same,Population Fragmented Nuclei (%),[12],52%
same,Population Healthy Nuclei (%),[12],44%
same,Population Hoechst High Intensity Objects (%),[12],37%
same,Population Membrane Permeable-Phenotype (%),[12],0%
same,Population Mitochondria Different-Phenotype (%),[12],28%
same,Population Mitotic Cells (%),[12],33%
same,Population Normal (%),[12],62%
same,Population Pyknosed Nuclei (%),[12],3%
same,Population Tubulin-Different-Phenotype (%),[12],61%
same,Total Cell Count,[12],465
